Activity calls are given as the source filed them.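 Rule for the calls: active = mean EC50 below 10 µM; inactive = the rest.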
What follows are compounds tested against Type-1 angiotensin II receptor (Homo sapiens) (UniProt P30556) (assay: AGTR1 activation selectivity check – cell-based, CHO-K1 PathHunter, luminescence, set 2, selectivity assay for APJ agonist project, SAR follow-up (AID 488986)). Details: CHO-K1 AGTR1 PathHunter beta-arrestin, 90 min.
In short: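 System: CHO-K1 human AT1 beta-arrestin recruitment cells; compound dosing: dose-response series, DMSO 1.32% final; times: cells overnight, compounds 90 min 25 °C, reagent 60 min; signal: luminescence from complemented beta-galactosidase fragments after detection reagent; controls: angiotensin II 1 µM final as high control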

Sequence of Type-1 angiotensin II receptor (Homo sapiens) (P30556 whole entry, looked up, the tested form may be a part): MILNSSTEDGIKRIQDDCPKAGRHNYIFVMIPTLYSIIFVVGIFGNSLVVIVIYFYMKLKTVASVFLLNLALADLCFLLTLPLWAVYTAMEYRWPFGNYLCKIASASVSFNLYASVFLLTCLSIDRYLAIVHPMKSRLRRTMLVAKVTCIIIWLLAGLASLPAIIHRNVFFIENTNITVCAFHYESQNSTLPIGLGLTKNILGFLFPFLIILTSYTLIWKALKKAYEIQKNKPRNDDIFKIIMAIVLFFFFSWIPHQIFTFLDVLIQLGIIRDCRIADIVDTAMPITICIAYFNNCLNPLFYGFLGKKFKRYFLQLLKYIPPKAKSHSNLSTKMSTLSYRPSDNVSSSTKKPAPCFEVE

SMILES | EC50
CC1=CC(=O)C(C(C)(C)C)=C/C1=N/OS(=O)(=O)c1ccccc1 | > 79 µM (inactive)
CCN1C(=O)/C(=C/C=C2/Sc3ccccc3N2CC)SC1=S | > 79 µM (inactive)
CCOc1ccc(S(=O)(=O)Nc2nc(-c3ccccc3)cs2)cc1 | > 79 µM (inactive)
CCOc1cc2[nH]c(=S)n(CCCC(=O)NCc3ccccn3)c(=O)c2cc1OCC | > 79 µM (inactive)
CCOc1cc2[nH]c(=S)n(CCN3CCC(C)CC3)c(=O)c2cc1OCC | > 79 µM (inactive)
Cc1cc(O)c(C2CCCCC2)cc1N=O | > 79 µM (inactive)
CCCCN(C)CCn1c(=S)[nH]c2cc(OCC)c(OCC)cc2c1=O | > 79 µM (inactive)
CC1=C/C(=N/OS(=O)(=O)c2ccccc2)C(C(C)C)=CC1=O | > 79 µM (inactive)
CCc1nnc(NC(=O)CSc2nc3cccnc3n2C2CCCCC2)s1 | > 79 µM (inactive)
Cc1cc(C)n2nc3nc(N4CCCCC4)nc(-c4ccccc4)c3c2n1 | > 79 µM (inactive)
CCc1nnc(NC(=O)CSc2nc3cccnc3n2Cc2ccccc2)s1 | > 79 µM (inactive)
CCN1C(=O)/C(=C/C=C2/SC(c3ccccc3)=C(c3ccccc3)N2CC)SC1=S | > 79 µM (inactive)
CCOc1cc2[nH]c(=S)n(CCN3CCCCC3CC)c(=O)c2cc1OCC (stereo not drawn) | > 79 µM (inactive)
CC1=CC(=NOS(=O)(=O)c2ccccc2)C(C)=CC1=O | > 79 µM (inactive)
CC1=CC(=O)C=C/C1=N/OS(=O)(=O)c1ccc(C)cc1 | > 79 µM (inactive)
CC1=CC(=O)C(C2CCCCC2)=C/C1=N/OS(=O)(=O)c1ccccc1 | > 79 µM (inactive)
CC(C)C1=CC(=NOS(=O)(=O)c2ccccc2)C=C(C(C)C)C1=O | > 79 µM (inactive)
CCN1C(c2ccccc2)=C(c2ccccc2)S/C1=C\C=C1/SC(=S)N(C)C1=O | 4.96 µM
